# Screens (PubChem)
# Compounds with a hit are over-represented: about 4.9% of the library has one in this group of screens.
# STAT1 blocker – STAT1 signaling inhibitors, primary screen, cell-based, HTS, luciferase reporter. NIH 3T3 STAT1-luciferase reporter, IFN-gamma, luminescence. inhibition, % at 5.5 µM. hit rate 0.35% among 200,000;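 active = inhibition above a set limit, the mean inhibition across all tested compounds plus 3 SD, cut at about 34% in these data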;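 note: 0% = IFN-gamma with DMSO and 100% = IFN-gamma with 300 µM nifuroxazide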
# STAT1 act – STAT1 signaling activators, primary screen, cell-based, HTS, luciferase reporter; activation (% of control), % at 5.5 µM; AID 932, 2007; NIH 3T3 STAT1-luciferase reporter, IFN-gamma, luminescence; 100% = IFN-gamma alone, no compound; hit rate 2.6% among 200,000;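 active = activation above the screen-wide mean activation plus 3 SD, cut at about 130% in these data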;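 note: raw ratio to IFN-gamma control signal so 100% means no change and 0% no light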
# APP 5'UTR act – activators of APP 5'UTR luciferase reporter, primary screen, SH-SY5Y cells; activation, % at 2 µM; hit rate 1% among 190,000; SH-SY5Y APP 5'UTR luciferase reporter, luminescence; zero percent = DMSO vehicle wells;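 active = activation above a set limit, based on mean plus 3 SD of controls, cut at about 140% in these data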
# NF-kB expr up – activators of NF-kB expression in neurons, primary screen, cell-based, HTS; AID 1239, 2008; hit rate 1.6% among 190,000; human neuronal cells, NF-kB reporter expression; hits give high values; fold change at 12.5 µM; in the data active = fold change above about 3.3
# STAT3 blocker – IL-6 driven STAT3 reporter inhibitors, primary screen, U3A cells, luciferase, luminescence, MLSCN library. IL-6 STAT3-luciferase reporter; host cell line lacks STAT1. inhibition, % at 5.5 µM. AID 862, 2007. hit rate 0.89% among 190,000;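 active = inhibition above the mean inhibition across all screened compounds plus 3 SD, cut at about 44% in these data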;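 note: 0% = DMSO only wells and 100% = 100 µM nifuroxazide control wells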
# STAT3 act – IL-6 driven STAT3 reporter potentiators, primary screen, U3A cells, luciferase, luminescence, MLSCN library; hit rate 0.91% among 190,000; activation (% of control), % at 5.6 µM; IL-6 STAT3-luciferase reporter; 100% = signal with IL-6 EC80 alone;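 active = activation above the screen-wide mean of compound activation plus 3 SD, cut at about 130% in these data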;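 note: 0% = background luminescence of wells with medium and substrate only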
#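 Material: human STAT1-deficient U3A cells with stable STAT3-luciferase reporter / Probe or stimulus: IL-6 stimulus at 33 ng/mL final / Schedule: 1 h compound pre-exposure, 6 h IL-6 stimulation, 37 °C / Technique: luminescence / Read-out basis: percent of IL-6-only median luminescence / Control set: IL-6-only high control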
# An asterisk follows results filed as active; . = no result shown.
SMILES,STAT1 blocker,STAT1 act,APP 5'UTR act,NF-kB expr up,STAT3 blocker,STAT3 act
O=C(COC(=O)CC1CCCC1)Nc1cc2c(cc1Cl)C(=O)c1ccccc1C2=O,-37,129*,75,2.5,-28,125
CC(=O)c1cccc(Nc2nc(-c3cccc([N+](=O)[O-])c3)cs2)c1,-46,131*,1,1.5,7,102
CCOC(=S)SCC(=O)Nc1nc(-c2ccc(Br)cc2)cs1,-9,108,-32,4.6*,-6,108
Cc1ccc(NC(=O)CSc2nnc(/N=C/N(C)C)s2)cc1,7,92,-13,1,7,98
COC(=O)c1nc(-c2ccccc2)oc1N1CCOCC1,-4,102,7,1,8,97
S=C(NCCN1CCOCC1)NC1CCCC1,0,97,7,0.97,6,99
Clc1ccc2nc(SCc3nnc(-c4ccccc4)o3)[nH]c2c1,9,92,8,0.88,9,93
CCOC(=O)CN(c1ccccn1)S(=O)(=O)c1ccc(OC)cc1,-1,100,7,1.1,9,102
C(=N\NC1=Nc2cccc3cccc1c23)/c1ccccn1,-89,182*,78,6.2*,-56,157*
O=C(c1ccc2c(c1)OCO2)N(Cc1ccco1)C1(C(=O)NC2CCCCC2)CCCCC1,8,92,-10,0.85,8,91
C/C(CC(=O)Nc1ccc2c(c1)OCCO2)=N\NC(=O)c1ccccn1,-29,128,136*,1.1,11,97
O=C(c1cccs1)N1CCCc2ccccc21,-3,103,6,1.2,-4,106
Cc1ccc(O)c(C2=Nc3ccccc3C2(C)C)c1,-52,147*,27,1.1,-6,111
CCN(CC)c1ccc(-n2cc3c(=O)n(C)c(=O)n(C)c3c2)cc1,4,97,7,1.1,8,98
COc1cc(CNCc2ccccc2)c(Br)cc1OC1CCCC1,0,99,-22,1.1,3,104
Cc1ccc(C(=O)Nc2ccc3nc(C)sc3c2)s1,-44,141*,167*,6.6*,4,100
O=C(NC(=S)Nc1ccc(Cc2ccncc2)cc1)c1ccccc1,-12,111,8,1.4,9,94
Clc1ccc(-c2csc(N/N=C\c3cccnc3)n2)cc1,-6,106,22,1.2,12,90
COc1ccc(C(=O)OCn2nnc3ccccc3c2=O)cc1OC,8,92,9,0.99,-7,112
O=C(NCCCN1CCOCC1)c1cc(-c2cccs2)on1,-21,119,22,7.3*,-21,120
Cc1cccc2nc(CSCc3ccco3)cn12,-38,135*,114,2.3,10,96
O=[N+]([O-])c1nn(-c2ccc3c(c2)OCCO3)n(O)c1=NCCCO,-19,117,35,1.6,-2,103
Oc1ccc(Cl)cc1-c1cc(-c2ccco2)[nH]n1,-12,111,-12,1.6,-39,134*
CCCOC(=O)c1ccc(NC(=O)c2cc(Cl)ccc2OC)cc1,9,92,0,1,35,72
COc1ccc(C2=NOC(C(=O)Nc3cccnc3Cl)C2)cc1 (configuration not stated),3,95,-9,1.2,14,94
SMILES,STAT1 blocker,STAT1 act,APP 5'UTR act,NF-kB expr up,STAT3 blocker,STAT3 act
Clc1ccc(Cn2cccn2)cn1,-5,103,17,1.3,1,103
COCCOC(=O)c1[nH]c2c(c1C)C(=O)CC(c1ccccc1)C2 (configuration not stated),-14,113,-92,3.8*,-8,110
Cn1cc(Cl)c(C(=O)Nc2nc3ccccc3s2)n1,-52,148*,146*,4.4*,31,76
CCOC(=O)c1sc(NC(=O)c2ccccc2OC)nc1C,-51,146*,153*,8*,39,74
CSc1ccc(C(=O)C2CCCN(C(=O)Cc3nonc3C)C2)cc1 (configuration not stated),1,97,-17,1.2,2,104
CCOC(=O)c1c(C)[nH]c(C)c1C(=O)COC(=O)CNC(=O)C1CCCCC1,-4,102,-21,1.1,-6,107
COc1ccccc1C1CC(c2ccco2)=NN1S(C)(=O)=O (configuration not stated),-2,100,-15,0.96,4,99
C=CCn1c(C)cc(C2=NNC(=NCc3ccccc3)SC2)c1C,-14,112,139*,2.8,-13,114
COc1ccc2nc(NC(=O)CSc3nnc(-c4ccoc4C)n3C)sc2c1,-33,130*,49,2.4,17,89
Cn1c(CCN2CCOCC2)nc2cc(NC(=O)c3cccs3)ccc21,-6,104,18,1.2,10,98
COc1ccc(-c2noc(-c3ccccc3C(=O)Nc3cccc(OC)c3)n2)cc1,2,98,-1,0.52,14,91
CCN(CC)c1ccc(C(=O)n2cnc3ccccc32)cc1,-30,130*,24,3.1,-5,110
O=[N+]([O-])c1ccc2sc(SCc3nc4ccccn4c3Br)nc2c1,5,96,19,0.95,-8,110
CCOC(=O)Nc1sc2c(c1C#N)CCC(C)C2 (configuration not stated),-36,132*,92,3.9*,0,105
Clc1ccc(/C=N/Nc2nnc(-c3ncc[nH]3)c3ccccc23)cc1,-15,114,41,0.66,-17,116
COc1ccc(/C=C/c2nc3ccccc3n2C)cc1,94*,14,-19,0.85,102*,10
Cc1nc(-c2ccccc2)sc1-c1ccn[nH]1,-25,122,164*,1.2,29,81
CCCC(=O)Nc1ccc(-c2nc3cc(C)ccc3o2)cc1,-39,136*,190*,5.1*,4,99
Cc1nn(Cc2ccccc2)c(Cl)c1C(=O)NCc1ccc(C)n1C,-1,101,8,1.1,-2,108
CN(C)S(=O)(=O)c1cccc(C(=O)NCCc2ccccc2)c1,-36,134*,156*,2.5,-1,104
CC(C)(C)NC(=O)COC(=O)c1ccc(Cl)cc1O,5,95,5,1.3,3,105
C/C(=N\NC(=O)c1ccn(C)n1)c1ccc(NC(=O)C2CCCC2)cc1,-39,135*,8,0.99,-10,109
Cc1ccc2c(c1)c1ncnc(N3CCC4(CC3)OCCO4)c1n2C,-22,120,46,1.8,-34,135*
O=S(=O)(CCc1nc2ccccc2[nH]1)c1ccc(Cl)cc1,-8,107,-2,1.3,5,103
